Data taken from ChEMBL document CHEMBL3745677, “Discovery of 6-(4-{[5-Cyclopropyl-3-(2,6-dichlorophenyl)isoxazol-4-yl]methoxy}piperidin-1-yl)-1-methyl-1H-indole-3-carboxylic Acid: A Novel FXR Agonist for the Treatment of Dyslipidemia” (J Med Chem, 2015).
pEC50: −log10 of the molar value.

Tests used:
[1] = AUC (0 to 24 hrs) in cynomolgus monkey at 3 mg/kg, po by LC-MS/MS analysis; format: ADME, organism-based, Macaca fascicularis; set-up: time < 24 hr, dose 3 mg/kg, route oral; details: in vivo
How it was run: (§1)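 Sprague Dawley rats, Beagle dogs and Cynomolgus monkeys were dosed IV at 1 mg/kg (rat, dog) or 0.91 mpk (monkey) in 5% Solutol/5% EtOH in saline. Oral/nasogastric dosing was 3 mpk in 1.0% CMC/0.25% PS80/0.05% antifoam in purified water. Samples were processed to plasma and analysed by LC-MS/MS; values are mean ± SD, N=2-3.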

Mus musculus [2] = test: Antidyslipidemic activity in western-diet fed mouse expressing LDL-receptor (-/-) assessed as decrease in triglyceride level at 10 mg/kg qd for a week administered via gavage […]; format: functional; details: po
How it was run: (§2)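 Male LDLR null mice, six per group, were gavaged once daily for one week with compound (in situ sodium salt) or vehicle (5% Solutol, 5% EtOH, 1% wt/v CMC) at 5 mL/kg. On day 7 they were bled by cardiac puncture under CO2 anaesthesia. Serum cholesterol and triglycerides were measured enzymatically on a clinical chemistry analyser (mean ± SD, n=6). ED50 was obtained by nonlinear regression.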

[3] = Tmax in beagle dog at 3 mg/kg, po by LC-MS/MS analysis; format: ADME, organism-based, Canis lupus familiaris; details: in vivo
How it was run: (§3)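 Oral/nasogastric dosing at 3 mpk in 1.0% CMC/0.25% PS80/0.05% antifoam in purified water. Plasma samples collected and analyzed by LC-MS/MS; parameters reported as mean ± SD, N=2-3.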

[4] = Cmax in rat at ED50 dose for lipid modulation; format: ADME, organism-based; details: in vivo
[5] = Volume of distribution at steady state in cynomolgus monkey at 0.91 mg/kg, iv by LC-MS/MS analysis; format: ADME, organism-based, Macaca fascicularis; details: in vivo, read-out: Vdss
How it was run: (§4)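 Intravenous dose given in 5% Solutol / 5% EtOH in saline (1 mg/kg rat and dog, 0.91 mpk monkey). Plasma samples collected and analyzed by LC-MS/MS; parameters reported as mean ± SD, N=2-3.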

[6] = Cmax in cynomolgus monkey at 3 mg/kg, po by LC-MS/MS analysis; format: ADME, organism-based, Macaca fascicularis; set-up: dose 3 mg/kg, route oral; details: in vivo; how it was run: as §1
[7] = Initial plasma concentration in Sprague-Dawley rat at 1 mg/kg, iv by LC-MS/MS analysis; format: ADME, organism-based; how it was run: as §4
Mus musculus [8] = test: Antidyslipidemic activity in western-diet fed mouse expressing LDL-receptor (-/-) assessed as decrease in total cholesterol level at 1 mg/kg qd for a week administered via gavage […]; format: functional; details: po; how it was run: as §2
Rattus norvegicus [9] = test: Antidyslipidemic activity in ZDF rat assessed as LDL/IgHDL level at 3 mg/kg for 9 days by FPLC analysis (reference value: 17.8 mg/dL); format: functional, Zucker
Mus musculus [10] = test: Antidyslipidemic activity in western-diet fed mouse expressing LDL-receptor (-/-) assessed as decrease in very-low density lipoprotein level at 3 mg/kg qd for a week administered via gavage by FPLC analysis; format: functional; details: po
How it was run: (§5)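 LDLR null male mice, six per group, were dosed by gavage once daily for one week (vehicle 5% Solutol, 5% EtOH, 1% wt/v CMC; 5 mL/kg). Serum was collected by cardiac puncture on day 7 under CO2 anaesthesia. Pooled serum from each treatment group was fractionated by FPLC to quantify VLDL and LDL.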

[11] = Terminal half life in Sprague-Dawley rat at 1 mg/kg, iv by LC-MS/MS analysis; format: ADME, organism-based; details: in vivo, read-out: beta t1/2 (converted); how it was run: as §4
Mus musculus [12] = test: Antidyslipidemic activity in western-diet fed mouse expressing LDL-receptor (-/-) assessed as decrease in low density lipoprotein level at 1 mg/kg qd for a week administered via gavage by FPLC analysis; format: functional; details: po; how it was run: as §5
Mus musculus [13] = test: Antidyslipidemic activity in western-diet fed mouse expressing LDL-receptor (-/-) assessed as decrease in low density lipoprotein level at 10 mg/kg qd for a week administered via gavage by FPLC analysis; format: functional; details: po; how it was run: as §5
[14] = AUC (0 to 24 hrs) in beagle dog at 1 mg/kg, iv by LC-MS/MS analysis; format: ADME, organism-based, Canis lupus familiaris; set-up: time < 24 hr, dose 1 mg/kg, route intravenous; details: in vivo; how it was run: as §1
Rattus norvegicus [15] = test: Antidyslipidemic activity in ZDF rat assessed as VLDL level at 3 mg/kg for 9 days by FPLC analysis (reference value: 35 mg/dL); format: functional, Zucker
Mus musculus [16] = test: Antidyslipidemic activity in western-diet fed mouse expressing LDL-receptor (-/-) assessed as decrease in low density lipoprotein level at 3 mg/kg qd for a week administered via gavage by FPLC analysis; format: functional; details: po; how it was run: as §5
Rattus norvegicus [17] = test: Antidyslipidemic activity in ZDF rat assessed as LDL/IgHDL level at 10 mg/kg for 9 days by FPLC analysis (reference value: 17.8 mg/dL); format: functional, Zucker
[18] = Tmax in Sprague-Dawley rat at 3 mg/kg, po by LC-MS/MS analysis; format: ADME, organism-based; details: in vivo; how it was run: as §3
Mus musculus [19] = test: Antidyslipidemic activity in western-diet fed mouse expressing LDL-receptor (-/-) assessed as decrease in total cholesterol level administered once daily for a week via gavage […]; format: functional; details: po; how it was run: as §2
Rattus norvegicus [20] = test: Antidyslipidemic activity in ZDF rat assessed as LDL/IgHDL level at 10 mg/kg cotreated with 0.3 mg/kg rosiglitazone for 9 days by FPLC analysis (reference value: 17.8 mg/dL); format: functional, Zucker
Rattus norvegicus [21] = test: Antidyslipidemic activity in ZDF rat assessed as VLDL level at 10 mg/kg cotreated with 0.3 mg/kg rosiglitazone for 9 days by FPLC analysis (reference value: 35 mg/dL); format: functional, Zucker
Glucocorticoid receptor = target: T1, Glucocorticoid receptor (Homo sapiens, UniProt P04150); test: Agonist activity at glucocorticoid receptor (unknown origin) expressed in HEK293 cells assessed as transcriptional activation; format: cell-based
T1 sequence (P04150 whole entry): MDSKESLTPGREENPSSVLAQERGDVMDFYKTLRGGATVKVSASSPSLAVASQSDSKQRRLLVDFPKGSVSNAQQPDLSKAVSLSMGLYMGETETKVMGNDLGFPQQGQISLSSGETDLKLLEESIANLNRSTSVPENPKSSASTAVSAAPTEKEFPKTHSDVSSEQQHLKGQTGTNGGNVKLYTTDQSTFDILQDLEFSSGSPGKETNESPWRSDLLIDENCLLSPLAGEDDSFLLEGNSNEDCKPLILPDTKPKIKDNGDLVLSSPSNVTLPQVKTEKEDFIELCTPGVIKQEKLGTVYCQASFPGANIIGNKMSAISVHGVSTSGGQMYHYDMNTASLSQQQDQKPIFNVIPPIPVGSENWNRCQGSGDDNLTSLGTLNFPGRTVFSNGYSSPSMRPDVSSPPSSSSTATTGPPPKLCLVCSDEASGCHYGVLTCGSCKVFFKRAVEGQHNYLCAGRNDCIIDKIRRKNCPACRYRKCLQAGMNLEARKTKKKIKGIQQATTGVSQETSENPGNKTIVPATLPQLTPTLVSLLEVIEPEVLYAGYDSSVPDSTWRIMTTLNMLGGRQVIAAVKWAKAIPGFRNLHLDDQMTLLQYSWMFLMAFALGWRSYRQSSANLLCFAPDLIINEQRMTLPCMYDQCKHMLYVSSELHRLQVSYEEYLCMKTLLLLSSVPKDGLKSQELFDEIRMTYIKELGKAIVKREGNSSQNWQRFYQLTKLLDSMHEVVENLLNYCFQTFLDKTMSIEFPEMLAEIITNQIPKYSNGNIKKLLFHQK

[22] = Initial plasma concentration in beagle dog at 1 mg/kg, iv by LC-MS/MS analysis; format: ADME, organism-based, Canis lupus familiaris; how it was run: as §4

Cn1cc(C(=O)O)c2ccc(N3CCC(OCc4c(-c5c(Cl)cccc5Cl)noc4C4CC4)CC3)cc21 [TERN-101]
AUC(0-t) at 24 h [1]: 1810 ng·h/mL
inhibition in vivo at 10 mg/kg (Mus musculus [2]): 76%
Tmax [3]: 0.75 h
Cmax [4]: 4.62 ng/mL
Vd [5]: 0.597 L/kg
Cmax [6]: 221 ng/mL
C0 [7]: 2530 ng/mL
inhibition in vivo at 1 mg/kg (Mus musculus [8]): 37%
Activity (Rattus norvegicus [9]): 10.8 mg/dL
inhibition in vivo at 3 mg/kg (Mus musculus [10]): 78%
half-life [11]: 2 h
inhibition in vivo at 1 mg/kg (Mus musculus [12]): 1%
inhibition in vivo at 10 mg/kg (Mus musculus [13]): 50%
AUC(0-t) at 24 h [14]: 1780 ng·h/mL
Activity (Rattus norvegicus [15]): 21.9 mg/dL
inhibition in vivo at 3 mg/kg (Mus musculus [16]): 15%
Activity (Rattus norvegicus [17]): 12.5 mg/dL
Tmax [18]: 1.08 h
ED50 (Mus musculus [19]): 2 mg/kg
Activity (Rattus norvegicus [20]): 20.3 mg/dL
Activity (Rattus norvegicus [21]): 8.5 mg/dL
pEC50 (Glucocorticoid receptor): < 5.00
C0 [22]: 1180 ng/mL
